Data: ChEMBL document CHEMBL3407471, “Development of potent inhibitors of pyocyanin production in Pseudomonas aeruginosa” (J Med Chem, 2015)
Calls of active or inactive are those of the source. Unless noted, the rule behind the calls is not given here.

Experiments:
Pseudomonas aeruginosa [1] = test: Inhibition of quorum sensing activity in wild-type Pseudomonas aeruginosa PA14 assessed as inhibition of pyocyanin production at 100 uM by spectrophotometry relative to control; assay type: functional
Summary of the method: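 Wild-type P. aeruginosa PA14 cultures exposed to compound at 100 μM. Pyocyanin read as absorbance at 695 nm. Efficacy scaled so that wild-type pyocyanin level = 0% and absorbance equal to background medium = 100%.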

Pseudomonas aeruginosa [2] = test: Antimicrobial activity against wild-type Pseudomonas aeruginosa PA14; assay type: functional
Pseudomonas aeruginosa [3] = test: Inhibition of quorum sensing activity in wild-type Pseudomonas aeruginosa PA14 assessed as inhibition of pyocyanin production by spectrophotometry relative to control; assay type: functional
Summary of the method: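 Pyocyanin produced by wild-type PA14, read by absorbance at 695 nm, across a range of compound levels. IC50 derived from the dose–response.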

Escherichia coli [4] = test: Agonist activity at LasR in Escherichia coli at 100 uM
Escherichia coli [5] = test: Agonist activity at RhlR in Escherichia coli at 100 uM
Escherichia coli [6] = test: Antagonist activity at LasR in Escherichia coli assessed as reduction of AHL-induced GFP production at 100 uM
Escherichia coli [7] = test: Antagonist activity at RhlR in Escherichia coli assessed as reduction of AHL-induced GFP production at 100 uM
Escherichia coli [8] = test: Competitive binding to LasR in Escherichia coli at 100 to 500 uM
Summary of the method: (§1)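 Competition format: compound at 100 μM and 500 μM combined with increasing amounts of the receptor's native AHL (LasR or RhlR). Receptor response compared with a DMSO control.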

Escherichia coli [9] = test: Competitive binding to RhlR in Escherichia coli at 100 to 500 uM; summary of the method: as §1
Pseudomonas aeruginosa [10] = test: Antibiofilm activity against wild-type static Pseudomonas aeruginosa PA14 at 100 uM by spectrophotometry; assay type: functional
Pseudomonas aeruginosa [11] = test: Inhibition of pyocyanin production in wild-type Pseudomonas aeruginosa PA14 assessed as down regulation of PA14_35160 relative to control; assay type: functional
Summary of the method: (§2)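 Wild-type PA14 cultures treated with compound, and a DMSO-treated culture served as control. RNA extracted and analysed by microarray. Genes counted as changed when expression differed by more than 2-fold.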

Pseudomonas aeruginosa [12] = test: Inhibition of pyocyanin production in wild-type Pseudomonas aeruginosa PA14 assessed as down regulation of PA14_16310 relative to control; assay type: functional; summary of the method: as §2
Pseudomonas aeruginosa [13] = test: Inhibition of pyocyanin production in wild-type Pseudomonas aeruginosa PA14 assessed as down regulation of mexH relative to control; assay type: functional; summary of the method: as §2
Pseudomonas aeruginosa [14] = test: Inhibition of pyocyanin production in wild-type Pseudomonas aeruginosa PA14 assessed as down regulation of mexI relative to control; assay type: functional; summary of the method: as §2
Pseudomonas aeruginosa [15] = test: Inhibition of pyocyanin production in wild-type Pseudomonas aeruginosa PA14 assessed as down regulation of mexG relative to control; assay type: functional; summary of the method: as §2
Pseudomonas aeruginosa [16] = test: Inhibition of pyocyanin production in wild-type Pseudomonas aeruginosa PA14 assessed as down regulation of opmD relative to control; assay type: functional; summary of the method: as §2
Pseudomonas aeruginosa [17] = test: Inhibition of pyocyanin production in wild-type Pseudomonas aeruginosa PA14 assessed as down regulation of PA14_21530 relative to control; assay type: functional; summary of the method: as §2
Pseudomonas aeruginosa [18] = test: Inhibition of pyocyanin production in wild-type Pseudomonas aeruginosa PA14 assessed as down regulation of PA14_22320 relative to control; assay type: functional; summary of the method: as §2
Pseudomonas aeruginosa [19] = test: Inhibition of pyocyanin production in wild-type Pseudomonas aeruginosa PA14 assessed as down regulation of ahpF relative to control; assay type: functional; summary of the method: as §2
Pseudomonas aeruginosa [20] = test: Inhibition of pyocyanin production in wild-type Pseudomonas aeruginosa PA14 assessed as down regulation of trxB2 relative to control; assay type: functional; summary of the method: as §2
Pseudomonas aeruginosa [21] = test: Inhibition of pyocyanin production in wild-type Pseudomonas aeruginosa PA14 assessed as down regulation of katA relative to control; assay type: functional; summary of the method: as §2
Pseudomonas aeruginosa [22] = test: Inhibition of pyocyanin production in wild-type Pseudomonas aeruginosa PA14 assessed as down regulation of PA14_03090 relative to control; assay type: functional; summary of the method: as §2
Pseudomonas aeruginosa [23] = test: Inhibition of pyocyanin production in wild-type Pseudomonas aeruginosa PA14 assessed as down regulation of PA14_58040 relative to control; assay type: functional; summary of the method: as §2
Pseudomonas aeruginosa [24] = test: Inhibition of pyocyanin production in wild-type Pseudomonas aeruginosa PA14 assessed as down regulation of PA14_51830 relative to control; assay type: functional; summary of the method: as §2
Pseudomonas aeruginosa [25] = test: Inhibition of pyocyanin production in wild-type Pseudomonas aeruginosa PA14 assessed as down regulation of katB relative to control; assay type: functional; summary of the method: as §2
Pseudomonas aeruginosa [26] = test: Inhibition of pyocyanin production in wild-type Pseudomonas aeruginosa PA14 assessed as down regulation of fumC relative to control; assay type: functional; summary of the method: as §2

SMILES: O=C(CCCCCOc1cccc(Br)c1)Nc1ccnc(C(F)(F)F)c1
- Efficacy (Pseudomonas aeruginosa [1]): 99%
- Activity (Pseudomonas aeruginosa [2]): inactive
- IC50 (Pseudomonas aeruginosa [3]): 2.7 µM
- Activity (Escherichia coli [4]): inactive
- Activity (Escherichia coli [5]): inactive
- Activity (Escherichia coli [6]): inactive
- Activity (Escherichia coli [7]): inactive
- Activity (Escherichia coli [8]): inactive
- Activity (Escherichia coli [9]): inactive
- Activity (Pseudomonas aeruginosa [10]): inactive
- fold change (FC) (Pseudomonas aeruginosa [11]): 4.93
- fold change (FC) (Pseudomonas aeruginosa [12]): 3.27
- fold change (FC) (Pseudomonas aeruginosa [13]): 2.93
- fold change (FC) (Pseudomonas aeruginosa [14]): 2.84
- fold change (FC) (Pseudomonas aeruginosa [15]): 2.68
- fold change (FC) (Pseudomonas aeruginosa [16]): 2.5
- fold change (FC) (Pseudomonas aeruginosa [17]): 44.39
- fold change (FC) (Pseudomonas aeruginosa [18]): 35.99
- fold change (FC) (Pseudomonas aeruginosa [19]): 33.03
- fold change (FC) (Pseudomonas aeruginosa [20]): 27.79
- fold change (FC) (Pseudomonas aeruginosa [21]): 20.8
- fold change (FC) (Pseudomonas aeruginosa [22]): 14.35
- fold change (FC) (Pseudomonas aeruginosa [23]): 5.67
- fold change (FC) (Pseudomonas aeruginosa [24]): 5.6
- fold change (FC) (Pseudomonas aeruginosa [25]): 4.15
- fold change (FC) (Pseudomonas aeruginosa [26]): 2.71
